In the library only some 3.7% were active in any assay of this set; here they are far more common.
b-catenin transl = modulators of beta-catenin nuclear translocation, primary screen, imaging, HeLa cells, immunofluorescence, high-content | nuclear translocation activity, % at 5 µM | 0.3% of 190,000 active | AID 1665, 2009;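 active = nuclear translocation activity above 50% at 5 µM, with a well cell count of 50 or more; inconclusive = wells under 50 cells across six images, flagged as toxic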;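 also: per-cell ratio of nuclear to cytoplasmic median beta-catenin stain intensity; plate controls were DMSO negative control for no effect and GSK-3 inhibitor IX positive control for full effect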
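Read-out: Nuclear/cytoplasmic beta-catenin signal ratio, % activation | Assay system: Human HeLa cell line | Times: 24 h compound exposure at 37°C, 5% CO2 | Signal: Fluorescence imaging of beta-catenin antibody stain plus DAPI | Dosing: 5 µM primary, 0.02–20 µM confirmation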
Redox H2O2 prof = compounds producing H2O2 with reducing agent – biochemical, NIH compound library profiling, artefact control for MLSCN library redox annotation, primary screen; activation, % at 10 µM; AID 878, 2007; DTT-dependent redox cycling H2O2, phenol red/HRP absorbance; 100% = 100 µM peroxide control, 0% = buffer; 0.03% of 200,000 active;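 active = activation of at least 50% relative to the plate's high and low controls in the primary single-dose screen; inactive = activation below 50%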;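 also: compound incubated with DTT at 0.8 mM final as the reducing agent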
ROMK mod = ROMK potassium channel modulators, primary screen, cell-based, thallium flux, MLSMR library; B-score at 10 µM; Tet-inducible ROMK, thallium flux fluorescence; actives lie on both sides; 2% of 130,000 active; ATP-sensitive inward rectifier potassium channel 1 (Homo sapiens), P48048;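 active = signal ratio slope over the read window, or its plate-corrected B-score, at least 3 SD from the plate mean, either direction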;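 also: B-score of the F/F0 ratio slope over 7 to 12 s after thallium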
KCC2 mod = KCC2 cotransporter modulators, thallium flux, primary screen, cell-based, HEK293 KCC2, FluoZin-2 fluorescence, MLSMR. B-score of Tl+ flux slope (higher = more flux/activation; lower = inhibition) at 10 µM. 2.2% of 190,000 active. Solute carrier family 12 member 5 (Homo sapiens), Q9H2X9. KCC2 cells, thallium flux FluoZin-2 fluorescence. AID 1456, 2008;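 active = thallium flux slope and its plate-corrected score both differing from the plate sample mean at a set confidence after two filtering rounds, in either direction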;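 also: slope of fluorescence scaled to starting intensity during 10 to 20 s after thallium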
Target sequence (Q9H2X9 whole entry, looked up): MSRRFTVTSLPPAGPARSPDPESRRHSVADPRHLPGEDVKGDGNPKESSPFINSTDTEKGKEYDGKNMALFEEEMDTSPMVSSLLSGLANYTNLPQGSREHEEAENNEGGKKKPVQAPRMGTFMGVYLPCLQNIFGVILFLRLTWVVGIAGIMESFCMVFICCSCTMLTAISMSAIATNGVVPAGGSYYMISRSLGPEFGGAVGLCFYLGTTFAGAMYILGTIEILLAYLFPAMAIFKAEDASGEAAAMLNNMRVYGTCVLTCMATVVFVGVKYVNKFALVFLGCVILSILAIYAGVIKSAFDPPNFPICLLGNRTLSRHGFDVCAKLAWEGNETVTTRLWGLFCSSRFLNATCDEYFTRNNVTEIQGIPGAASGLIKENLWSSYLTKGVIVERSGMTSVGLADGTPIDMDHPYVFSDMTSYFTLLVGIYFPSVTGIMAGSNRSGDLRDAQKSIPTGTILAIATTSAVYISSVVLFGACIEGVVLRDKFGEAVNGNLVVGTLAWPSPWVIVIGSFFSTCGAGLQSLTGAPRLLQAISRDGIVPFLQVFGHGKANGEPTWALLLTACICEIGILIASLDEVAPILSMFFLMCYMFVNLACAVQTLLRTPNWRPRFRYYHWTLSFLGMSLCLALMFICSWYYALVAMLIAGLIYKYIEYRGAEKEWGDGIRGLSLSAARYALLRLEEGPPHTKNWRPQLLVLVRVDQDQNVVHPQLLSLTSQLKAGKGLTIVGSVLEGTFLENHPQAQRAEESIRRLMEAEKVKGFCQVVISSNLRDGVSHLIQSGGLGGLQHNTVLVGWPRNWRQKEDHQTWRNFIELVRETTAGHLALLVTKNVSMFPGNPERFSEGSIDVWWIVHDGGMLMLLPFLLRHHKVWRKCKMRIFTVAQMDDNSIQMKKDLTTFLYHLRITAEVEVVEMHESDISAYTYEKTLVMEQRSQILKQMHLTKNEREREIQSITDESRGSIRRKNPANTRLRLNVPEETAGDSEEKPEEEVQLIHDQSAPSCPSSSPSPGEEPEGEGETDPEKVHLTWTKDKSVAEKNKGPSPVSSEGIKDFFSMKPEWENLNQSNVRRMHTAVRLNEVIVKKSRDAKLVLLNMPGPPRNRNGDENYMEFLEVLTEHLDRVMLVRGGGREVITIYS
MT stabilize HCS = microtubule stabilizers in HeLa cells, primary screen, imaging, high-content imaging | 0.83% of 200,000 active | HeLa tubulin immunostaining HCS, 24 h; share of cells brighter than vehicle mean+2SD | % tubulin-high responders, % at 10 µM;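 active = plate Z-score above 3 for both tubulin-high and condensed-nucleus cell shares, with cell loss under 80%, at 10 µM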;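 also: anti alpha tubulin signal scored within the nucleus-defined area of each cell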
DTT redox conf = redox cycling H2O2 generation, confirmed; shares compounds with Redox H2O2 prof; DTT-dependent redox cycling H2O2, phenol red-HRP absorbance; EC50, µM; 40% of 60 active; AID 1234;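 active = EC50 under a set limit for hydrogen peroxide production with the reducing agent DTT present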
KCC2 secondary = KCC2 modulators in sodium-free buffer, confirmation, cell-based, HEK293 KCC2, thallium flux, secondary assay; shares compounds with KCC2 mod; FluoZin2 fluorescence; active compounds read high; normalised thallium flux (F/F0 slope) at 10 µM; 15% of 3,700 active;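 active = thallium flux slope above the same plate's solvent-only control mean plus 3 SD; inconclusive = the two replicate wells disagree; inactive = no significant difference from solvent-only control wells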
KCC2 bumet counter = thallium flux persisting under bumetanide in KCC2 cells, confirmation, counter-screen for KCC2 modulator project, cell-based, HEK293 KCC2, FluoZin2, secondary assay 3. shares compounds with KCC2 mod. normalized thallium flux at 10 µM. HEK293-KCC2 + bumetanide/ouabain; active compounds read high. AID 1714, 2009. 49% of 3,700 active;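 active = thallium entry rate above the same plate's blocked-transporter control wells by more than 3 SD; inconclusive = the two repeat wells disagree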;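 also: raw slope of fluorescence over initial fluorescence between 10 and 20 s after thallium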
KCC2 sec2 = KCC2 modulators without ouabain present, confirmation, cell-based, HEK293 KCC2, thallium flux, FluoZin2, secondary assay 2; shares compounds with KCC2 mod; thallium flux FluoZin2 fluorescence; actives lie on both sides; F/F0 rise rate, 10–20 s post-thallium; normalized thallium flux at 10 µM; 23% of 3,700 active; AID 1715, 2009;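 active = thallium flux slope more than 3 SD above or below the plate's solvent-only control mean, mostly below; inconclusive = the two repeat wells disagreed; inactive = no significant shift from solvent-only controls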;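 also: raw slope with 0.1% DMSO as baseline and bumetanide as block control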
HEK counter1 = thallium flux modulation in parental HEK cells, confirmation, counter-screen for KCC2 modulator project, cell-based, counterscreen 1. shares compounds with KCC2 mod. thallium flux rate (normalised fluorescence) at 10 µM. HEK293 parental cells, thallium flux FluoZin2, ouabain; baseline-ratio fluorescence slope, 10–20 s after thallium. 46% of 3,700 active;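 active = thallium flux rate significantly above the same plate's solvent-only control wells, beyond their mean plus 3 SD; inconclusive = the two replicate wells gave conflicting results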
KCC2 retest ouab = KCC2 inhibitors and activators, ouabain retest, confirmation, HEK-KCC2 cells | shares compounds with KCC2 mod | HEK293-KCC2, thallium flux FluoZin2 fluorescence; bidirectional: low = inhibitor, high = activator | raw Tl+ flux slope (below DMSO = inhibition, above = activation) at 10 µM | 48% of 3,700 active;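 active = thallium flux slope beyond 3 SD from same-plate DMSO control mean in most replicates, usually higher, sometimes lower; inconclusive = repeat tests gave conflicting results; inactive = no significant difference from controls in most replicates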;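 also: slope of initial-normalized fluorescence between seconds 10 and 20 after thallium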
HEK293 Tl flux2 = native HEK Tl+ uptake effects, second counter-screen – HEK cells, counterscreen 2, counter-screen for KCC2 modulator project, confirmation; shares compounds with KCC2 mod; HEK293 parental, thallium flux FluoZin-2 fluorescence slope; thallium flux slope at 10 µM; 33% of 3,700 active; AID 1718, 2009;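 active = thallium flux slope above the same plate's solvent-control mean plus 3 SD in both duplicate wells; inconclusive = duplicate wells that disagreed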;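 also: run without ouabain in cells lacking the KCC2 cotransporter; slope of fluorescence scaled to its starting value between 10 and 20 s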
ROMK hit retest = ROMK channel modulator hit retest, confirmation, cell-based, thallium flux, duplicate, resupplied hits; 54% of 3,000 active; shares compounds with ROMK mod; fluorescence ratio; active compounds read low; normalized thallium flux (F/F0 slope) at 10 µM;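 active = Flux at 10 µM at least 3 SD below or above vehicle control mean in one or both replicates; inconclusive = no clear call, values can overlap the other calls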
An asterisk follows results filed as active; ? = inconclusive; nt = no result shown.

SMILES | b-catenin transl | Redox H2O2 prof | ROMK mod | KCC2 mod | MT stabilize HCS | KCC2 secondary | KCC2 bumet counter | KCC2 sec2 | HEK counter1 | KCC2 retest ouab | HEK293 Tl flux2 | others
CCC(CC)NCc1ccc2c(c1)c1ccccc1n2CC | -0.7 | -0.7 | -1.36 | 1.26 | 3.4 | nt | nt | nt | nt | nt | nt
COc1ccc(C2C(C(=O)Nc3cccc(OC)c3)c3ccccc3C(=O)N2C)cc1 (configuration not stated) | -0.9 | 0.5 | -0.0067 | -0.0876 | 2.7 | nt | nt | nt | nt | nt | nt
Cc1ccc(OCCOCCn2cnc3ccccc3c2=O)c([N+](=O)[O-])c1 | 1.6 | 0.0 | 1.73 | 0.114 | 3.3 | nt | nt | nt | nt | nt | nt
N=C1SCC(=O)N1c1ncc(Cc2cccc(Cl)c2)s1 | 0.7 | -1.1 | -0.301 | 8.07* | 2.5 | ? | 0.0189* | 0.032 | 0.0203* | 0.0311* | ?
N/C(=N\c1nc2c(c(=O)[nH]1)CCC2)Nc1ccccc1 | 0.0 | 0.0 | nt | -0.0209 | 2.6 | nt | nt | nt | nt | nt | nt
CCCCn1c(NS(=O)(=O)c2ccc(C)cc2)c(S(=O)(=O)c2ccccc2)c2nc3ccccc3nc21 | -1.6 | 96.6* | nt | -6.46* | 9.5 | 0.00901 | 0.017* | 0.033 | ? | ? | 0.0109 | DTT redox conf=>50
Oc1ccc(/C=N/NC(=S)NCCN2CCOCC2)c(O)c1 | -3.3 | -0.8 | 0.574 | -1.44 | 6.1 | nt | nt | nt | nt | nt | nt
CC1=NN(C(=O)c2ccccc2Cl)C(O)(c2cccnc2)C1 (configuration not stated) | -0.4 | -0.2 | 0.246 | -0.605 | 3.7 | nt | nt | nt | nt | nt | nt | ROMK hit retest=?
Cc1ccc(OCc2nc(C#N)c(NCc3ccc4c(c3)OCO4)o2)cc1 | 2.0 | 0.4 | -1.64 | -4.87 | 2.1 | 0.0052 | ? | ? | ? | 0.0122* | 0.00878
CCCN(CC1CC1)C(=O)CSc1ncnc2sccc12 | -3.6 | -2.0 | -1.2 | 0.237 | 2.8 | nt | nt | nt | nt | nt | nt
C[n+]1cccc2c(Br)ccc([O-])c21 | -1.6 | nt | nt | -0.069 | nt | nt | nt | nt | nt | nt | nt
Cc1cc(O)c(/C=N/OCc2ccc(Cl)cc2Cl)c(=O)o1 | -0.2 | 0.1 | 0.422 | 0.0192 | 4.3 | nt | nt | nt | nt | nt | nt
O=C(Nc1ccc(Br)cc1F)c1sccc1-n1cccc1 | 1.5 | 2.4 | -1.17 | -1.17 | 3.9 | 0.0078 | 0.00478 | 0.0328 | 0.00819 | 0.0197 | 0.0114
CCCN1Cc2cccc(C(=O)N3CCN(c4cc(Cl)ccc4C)CC3)c2C1=O | nt | -1.2 | nt | -1.52 | 2.0 | nt | nt | nt | nt | nt | nt | ROMK hit retest=?
c1ccc(OCCCCn2cnc3ccccc32)cc1 | nt | -0.7 | nt | -0.605 | 3.5 | nt | nt | nt | nt | nt | nt
COc1cccc(C2CC(c3ccc(Br)cc3)=NN2C(=O)c2ccncc2)c1OC (configuration not stated) | -6.5 | -0.2 | 0.868 | -0.975 | 11.6 | nt | nt | nt | nt | nt | nt
NC(=O)C1CCN(C2=C(Cl)C(=O)c3ccccc3C2=O)CC1 | nt | 355.9* | nt | -2.39 | 1.2 | nt | nt | nt | nt | nt | nt | DTT redox conf=>50;ROMK hit retest=0.0534*
CC(C)(C)c1cc(CCC(=O)NNC(=S)NC(=O)c2ccccc2)cc(C(C)(C)C)c1O | -0.2 | -0.1 | 0.832 | 53.8* | 4.8 | 0.0334* | 0.105* | 0.0357 | 0.0906* | 0.0822* | 0.0199*
COc1cc(/C=N/NC(=O)c2c(C)nnn2-c2nonc2N)ccc1O | -0.1 | 0.3 | -0.286 | 4.72* | 3.6 | 0.00964 | 0.00482 | 0.0309 | 0.00868 | 0.0194 | 0.0115
CCNc1nc(NCC)nc(Oc2ccc(N)cc2)n1 | -1.9 | 0.0 | nt | nt | 1.4 | 0.00672 | 0.00463 | 0.0312 | 0.00742 | 0.0178 | 0.00956
Cc1ccc(S(=O)(=O)/N=C2/C=C(Sc3ncn[nH]3)C(=O)c3ccccc32)c(C)c1 | -1.1 | 83.3* | -1.86 | 0.925 | 2.1 | nt | nt | nt | nt | nt | nt | DTT redox conf=12.5*
CSc1sc(C(=O)N2CCCCC2)c(-c2cccs2)c1C#N | -1.1 | nt | nt | -1.81 | nt | nt | nt | nt | nt | nt | nt
Fc1ccc(F)c(C2=NNC(=Nc3ccccc3F)SC2)c1 | -1.9 | 0.1 | 0.921 | 5.85* | 3.8 | 0.00673 | 0.0106* | 0.0336 | 0.0115* | 0.0258* | 0.0144*
O=C(/C=C/c1ccco1)NC(=S)Nc1ccccc1N1CCCC1 | -0.2 | -0.6 | -0.652 | 3.2* | 3.0 | 0.0116 | 0.0279* | 0.032 | 0.0113* | 0.023 | 0.0103
Cn1cc(Cl)c(C(=O)NC(=S)Nc2sc3c(c2C#N)CCCCC3)n1 | 1.1 | 0.4 | 0.173 | 10.7* | 2.3 | 0.00741 | 0.0207* | ? | 0.019* | 0.0333* | 0.0209*
COc1ccc(-c2nc(Cn3c(SCc4ccc(F)cc4)nc4ccncc43)c(C)o2)cc1OC | nt | -1.7 | nt | -3.52* | 5.1 | 0.00827 | 0.00571 | 0.0307 | ? | ? | 0.0112
Cc1ccc(-c2csc3nc(C)n(N)c(=O)c23)o1 | -2.4 | 0.1 | 0.044 | -0.0326 | 2.6 | nt | nt | nt | nt | nt | nt

Screens: PubChem, several laboratories
